Experimental data from ChEMBL document CHEMBL5252513, “Identification of a Benzoisoxazoloazepine Inhibitor (CPI-0610) of the Bromodomain and Extra-Terminal (BET) Family as a Candidate for Human Clinical Trials” (J Med Chem, 2016).

Tests used:
[1] = Unbound AUC in rat at 5 mg/kg,po; type: ADME, organism-based; details: in vivo
[2] = Tmax in mouse at 30 mg/kg,po; type: ADME, organism-based; details: in vivo
[3] = Toxicity in rat assessed as GI mucosal ulceration at 2 to 20 mg/kg,po QD consecutive for 14 days followed by 2 weeks recovery period; type: organism-based; details: in vivo, 336 h, dose 2-20 mg/kg, time 14 day
In short: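 Oral suspension given once daily for 14 consecutive days (rat 2, 6, 20 mg/kg; dog 2, 4, 6 mg/kg) in dose range-finding and GLP repeat-dose studies, GLP arms with an added 2-week recovery period; histopathology and clinical pathology findings recorded.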

fAUC [1]: 0.64 µM·h | Tmax [2]: 25.2 min
SMILES: Cc1noc2c1-c1ccccc1C(c1ccc(Cl)cc1)=N[C@H]2CC(N)=O [PELABRESIB]
Activity [3]: Toxic
